This note sets out measurements from ChEMBL document CHEMBL5149984, “Discovery of HN37 as a Potent and Chemically Stable Antiepileptic Drug Candidate” (J Med Chem, 2021).

The first data set deals with Potassium voltage-gated channel subfamily KQT member 2 (Rattus norvegicus) (UniProt O88943). The data set can be described thus: Agonist activity at rat Kv7.2 channel expressed in CHO cells assessed as shift of half voltage of maximal activation at 10 uM by whole cell patch clamp based electrophysiological method. The note with it: filed as agonist. Put shortly: (§1)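 Rat KCNQ2 cotransfected with EGFP plasmid by Lipofectamine 3000 into CHO cells (DMEM/F12, 10% FBS; split 24 h before transfection). Whole-cell recording at room temperature. Pipette: 145 mM KCl, 1 mM MgCl2, 5 mM EGTA, 10 mM HEPES, 5 mM MgATP, pH 7.3. Bath, constantly perfused: 140 mM NaCl, 5 mM KCl, 2 mM CaCl2, 1.5 mM MgCl2, 10 mM glucose, 10 mM HEPES, pH 7.4. Signals filtered at 1 kHz. Compound at 10 μM. I/I0 is outward current amplitude with over without compound. ΔV1/2 is the shift in V1/2 from Boltzmann fits of activation curves. Mean ± SEM.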
Chain of Potassium voltage-gated channel subfamily KQT member 2 (Rattus norvegicus) (O88943 whole entry, the tested form may be a part): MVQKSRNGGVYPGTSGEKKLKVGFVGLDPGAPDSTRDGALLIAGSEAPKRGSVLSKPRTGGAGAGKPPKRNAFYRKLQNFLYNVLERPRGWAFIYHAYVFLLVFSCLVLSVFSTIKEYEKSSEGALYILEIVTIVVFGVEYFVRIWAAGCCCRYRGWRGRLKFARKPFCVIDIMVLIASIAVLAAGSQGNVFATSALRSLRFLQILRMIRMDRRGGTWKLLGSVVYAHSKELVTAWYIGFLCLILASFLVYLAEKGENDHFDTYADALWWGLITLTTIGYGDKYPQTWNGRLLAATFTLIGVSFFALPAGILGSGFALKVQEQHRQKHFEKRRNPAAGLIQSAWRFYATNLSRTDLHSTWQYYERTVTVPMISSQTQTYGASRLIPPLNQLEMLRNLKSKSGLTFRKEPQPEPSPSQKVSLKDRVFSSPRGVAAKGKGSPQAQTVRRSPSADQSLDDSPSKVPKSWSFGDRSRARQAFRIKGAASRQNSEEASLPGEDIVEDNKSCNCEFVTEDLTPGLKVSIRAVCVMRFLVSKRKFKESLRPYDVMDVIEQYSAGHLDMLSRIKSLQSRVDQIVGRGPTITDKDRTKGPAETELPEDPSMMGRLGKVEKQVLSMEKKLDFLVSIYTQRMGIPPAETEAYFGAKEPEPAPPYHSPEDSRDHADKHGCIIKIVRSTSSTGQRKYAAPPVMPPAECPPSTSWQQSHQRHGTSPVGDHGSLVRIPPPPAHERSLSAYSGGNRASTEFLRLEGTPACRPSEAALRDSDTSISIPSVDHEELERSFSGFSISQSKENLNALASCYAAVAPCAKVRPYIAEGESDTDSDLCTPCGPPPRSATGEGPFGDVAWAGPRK
With `C#CCN(Cc1cccc(F)c1)c1ccc(NC(=O)OC)cc1`, the Activity was -21.1 mV.

On to `C#CCN(Cc1ccc(F)cc1)c1ccc(NC(=O)OC)c(C)c1`, for which the Activity was -23.3 mV.

Take `C#CCN(Cc1ccccc1F)c1ccc(NC(=O)OC)cc1`: the Activity was -7.6 mV.

`C#CCN(Cc1ccc(F)cc1)c1ccc(NC(=O)OCC(C)C)cc1`: the Activity was -14.3 mV.

On to `C#CCN(Cc1ccc(F)cc1)c1ccc(NC(=O)OC)c(C(F)(F)F)c1`, for which the Activity is -10.4 mV.

Turning to `C#CCN(Cc1ccc(F)cc1)c1ccc(NC(=O)OC)c(C#N)c1`, the Activity was -5.1 mV.

On to `C#CCN(Cc1ccc(F)cc1)c1ccc(NC(=O)OCC)cc1`, for which the Activity was -7.26 mV.

For `C#CCN(Cc1ccc(F)cc1)c1ccc(NC(=O)OC(C)(C)C)cc1`, the Activity was -19.4 mV.

With `C#CCN(Cc1ccc(F)cc1)c1ccc(NC(=O)OCC2COC(C)(C)O2)cc1` (stereo not drawn), the Activity is -3.95 mV.

Regarding `C#CCN(Cc1ccc(F)c(F)c1)c1ccc(NC(=O)OC)cc1`, the Activity was -14.9 mV.

Consider `C#CCN(Cc1cccc(OC)c1)c1ccc(NC(=O)OC)cc1`, for which the Activity was -12.5 mV.

For `C#CCN(Cc1ccc(F)cc1)c1ccc(NC(=O)OC)c(OC(F)(F)F)c1`, the Activity is -13.2 mV.

In the case of `C#CCN(Cc1ccc(F)cc1)c1ccc(NC(=O)OC)cc1C#N`, the Activity was -9.62 mV.

Consider `C#CCN(Cc1ccc(F)cc1)c1ccc(NC(=O)OC)c(Cl)c1`, for which the Activity was -7.06 mV.

With `C#CCN(Cc1ccc(F)cc1)c1ccc(NC(=O)OC)cc1F`, the Activity is -9.06 mV.

Take `C#CCN(Cc1ccc(F)cc1)c1ccc(F)c(NC(=O)OC)c1`: the Activity is -18.7 mV.

`C#CCN(Cc1ccc(F)c(C(F)(F)F)c1)c1ccc(NC(=O)OC)cc1`: the Activity is -15.6 mV.

For the compound `C#CCN(Cc1ccc(C)cc1)c1ccc(NC(=O)OC)cc1`, the Activity was -5.77 mV.

On to `C#CCN(Cc1ccc(F)cc1)c1c(C)cc(NC(=O)OC)cc1C`, for which the Activity amounted to 13.5 mV.

Consider `C#CCN(Cc1ccccc1Cl)c1ccc(NC(=O)OC)cc1`, for which the Activity is -16.5 mV.

In the case of `C#CCN(Cc1ccc(Br)cc1)c1ccc(NC(=O)OC)cc1`, the Activity was -25.1 mV.

In the case of `C#CCN(Cc1ccc(F)cc1)c1ccc(NC(=O)OC)cc1C`, the Activity is -3.42 mV.

Turning to `C#CCN(Cc1ccc(F)cc1)c1ccc(NC(=O)OCC)c(N)c1`, the Activity was -47.9 mV.

With `C#CCN(Cc1ccc(F)cc1)c1ccc(NC(=O)OC)c(F)c1`, the Activity is -22 mV.

Regarding `C#CCN(Cc1ccc(F)cc1)c1ccc(NC(=O)OCc2ccccc2)cc1`, the Activity is -11.5 mV.

With `C#CCN(Cc1ccc(F)cc1)c1ccc(NC(=O)OC)cc1`, the Activity was -24.2 mV.

For `C#CCN(Cc1ccc(F)cc1)c1ccc(NC(C)=O)cc1`, the Activity was -6.09 mV.

Consider `C#CCN(Cc1ccc(F)cc1)c1cccc(NC(=O)OC)c1`, for which the Activity came out at 3.6 mV.

Consider `C#CCN(Cc1ccc(F)cc1)c1ccc(NC(=O)OC)cc1Cl`, for which the Activity was -2.06 mV.

Take `C#CCN(Cc1ccc(F)cc1)c1ccc(NC(=O)OCC=C)cc1`: the Activity is -14.5 mV.

A further data set shares this target. The data set can be described thus: Agonist activity at rat Kv7.2 channel expressed in CHO cells assessed as amplitude change of outward current at 10 uM by whole cell patch clamp based electrophysiological method. To be noted: filed as agonist. Put shortly:
as §1
On to `C#CCN(Cc1cccc(F)c1)c1ccc(NC(=O)OC)cc1`, for which the Activity amounted to 2.33.

In the case of `C#CCN(Cc1ccc(F)cc1)c1ccc(NC(=O)OC)c(C)c1`, the Activity is 4.8.

On to `C#CCN(Cc1ccccc1F)c1ccc(NC(=O)OC)cc1`, for which the Activity was 2.31.

As to `C#CCN(Cc1ccc(F)cc1)c1ccc(NC(=O)OCC(C)C)cc1`, the Activity came out at 1.23.

As to `C#CCN(Cc1ccc(F)cc1)c1ccc(NC(=O)OC)c(C(F)(F)F)c1`, the Activity stood at 1.42.

Regarding `C#CCN(Cc1ccc(F)cc1)c1ccc(NC(=O)OC)c(C#N)c1`, the Activity worked out at 0.52.

Turning to `C#CCN(Cc1ccc(F)cc1)c1ccc(NC(=O)OCC)cc1`, the Activity amounted to 1.99.

For `C#CCN(Cc1ccc(F)cc1)c1ccc(NC(=O)OC(C)(C)C)cc1`, the Activity came out at 1.05.

In the case of `C#CCN(Cc1ccc(F)cc1)c1ccc(NC(=O)OCC2COC(C)(C)O2)cc1` (stereo not drawn), the Activity amounted to 2.11.

Take `C#CCN(Cc1ccc(F)c(F)c1)c1ccc(NC(=O)OC)cc1`: the Activity came out at 2.52.

For the compound `C#CCN(Cc1cccc(OC)c1)c1ccc(NC(=O)OC)cc1`, the Activity came out at 2.72.

For the compound `C#CCN(Cc1ccc(F)cc1)c1ccc(NC(=O)OC)c(OC(F)(F)F)c1`, the Activity is 1.24.

Consider `C#CCN(Cc1ccc(F)cc1)c1ccc(NC(=O)OC)cc1C#N`, for which the Activity amounted to 1.94.

Regarding `C#CCN(Cc1ccc(F)cc1)c1ccc(NC(=O)OC)c(Cl)c1`, the Activity was determined as 1.09.

As for `C#CCN(Cc1ccc(F)cc1)c1ccc(NC(=O)OC)cc1F`, the Activity came to 1.39.

Consider `C#CCN(Cc1ccc(F)cc1)c1ccc(F)c(NC(=O)OC)c1`, for which the Activity was 2.75.

Regarding `C#CCN(Cc1ccc(F)c(C(F)(F)F)c1)c1ccc(NC(=O)OC)cc1`, the Activity turned out to be 1.33.

`C#CCN(Cc1ccc(C)cc1)c1ccc(NC(=O)OC)cc1`: the Activity was 1.05.

With `C#CCN(Cc1ccc(F)cc1)c1c(C)cc(NC(=O)OC)cc1C`, the Activity came to 0.72.

With `C#CCN(Cc1ccccc1Cl)c1ccc(NC(=O)OC)cc1`, the Activity came to 2.29.

In the case of `C#CCN(Cc1ccc(Br)cc1)c1ccc(NC(=O)OC)cc1`, the Activity is 3.75.

Regarding `C#CCN(Cc1ccc(F)cc1)c1ccc(NC(=O)OC)cc1C`, the Activity came out at 1.4.

Consider `C#CCN(Cc1ccc(F)cc1)c1ccc(NC(=O)OCC)c(N)c1`, for which the Activity was found to be 1.53.

As for `C#CCN(Cc1ccc(F)cc1)c1ccc(NC(=O)OC)c(F)c1`, the Activity is 2.09.

Take `C#CCN(Cc1ccc(F)cc1)c1ccc(NC(=O)OCc2ccccc2)cc1`: the Activity turned out to be 2.09.

Regarding `C#CCN(Cc1ccc(F)cc1)c1ccc(NC(=O)OC)cc1`, the Activity was 3.27.

As to `C#CCN(Cc1ccc(F)cc1)c1ccc(NC(C)=O)cc1`, the Activity stood at 1.8.

For `C#CCN(Cc1ccc(F)cc1)c1cccc(NC(=O)OC)c1`, the Activity stood at 1.65.

Turning to `C#CCN(Cc1ccc(F)cc1)c1ccc(NC(=O)OC)cc1Cl`, the Activity amounted to 1.19.

On to `C#CCN(Cc1ccc(F)cc1)c1ccc(NC(=O)OCC=C)cc1`, for which the Activity is 1.01.

Regarding `C#CCN(Cc1ccc(F)cc1)c1ccccc1NC(=O)OC`, the Activity is 0.95.

For another data set, the system named is Mus musculus. As to the kind of experiment: Anticonvulsant activity in MES induced Kunming mouse model of seizure at 30 mg/kg, po after 1 hr. The class given is functional.
Conditions: not given
A digest of the protocol:
(§2)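 MES test in male KM mice. Compounds freshly suspended in 0.5% CMC-Na and given by gavage at 20 mL/kg; 160 V stimulus through ear clips. Protection scored as absence of hindlimb tonic extension; time course at 0.25, 0.5, 1 and 2 h, otherwise tested at 1 h. ED50 from dose−response by nonlinear regression; Fisher's exact test versus vehicle.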
The compound `C#CCN(Cc1ccc(F)cc1)c1ccc(NC(=O)OC)cc1` returned an Activity of 50%.

The subject of a further data set is Mus musculus. The data set can be described thus: Anticonvulsant activity in pentylenetetrazol induced Kunming mouse model of seizure at 30 mg/kg, po after 1 hr. The class given is functional.
Conditions: not given
A digest of the protocol:
(§3)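 sc-PTZ test in male KM mice. Compound suspended in 0.5% CMC-Na and given orally 1 h before PTZ (freshly dissolved in normal saline, 100 mg/kg). Protection against clonic seizures scored; ED50 by nonlinear regression.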
With `C#CCN(Cc1ccc(F)cc1)c1ccc(NC(=O)OC)cc1`, the Activity stood at 60%.

Tested on in the next data set: not listed separately
As to the kind of experiment: Neurotoxicity in po dosed Kunming mouse assessed as motor impairment after 1 hr by rotarod test. The class given is toxicity, organism-based. The note with it: in vivo, po, 1 h. Put shortly:
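Male KM mice dosed intragastrically with compound freshly suspended in 0.5% CMC-Na. Rotarod performance scored 1 h after dosing as the fraction of animals showing motor impairment. Fisher's exact test versus vehicle; TD50 from nonlinear dose−response fit.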
As to `CC1(C)O[C@@H]2[C@@H](CO[C@@]3(COS(N)(=O)=O)OC(C)(C)O[C@@H]23)O1` [TOPIRAMATE], the Activity turned out to be 379.2 mg/kg.

Regarding `CC[C@H](C(N)=O)N1CCCC1=O` [LEVITIRACETAM], the Activity was over 500 mg/kg.

The species named for the next data set is Mus musculus. As to the kind of experiment: Anticonvulsant activity in Kunming mouse assessed as reduction in MES-induced seizure after 1 hr. In kind it is functional.
Conditions: not given
Put shortly: as §2
Consider `CC1(C)O[C@@H]2[C@@H](CO[C@@]3(COS(N)(=O)=O)OC(C)(C)O[C@@H]23)O1` [TOPIRAMATE], for which the ED50 came out at 35.5 mg/kg.

Take `CC[C@H](C(N)=O)N1CCCC1=O` [LEVITIRACETAM]: the ED50 was over 500 mg/kg.

The species entered for the next data set is Mus musculus. The data set can be described thus: Anticonvulsant activity in Kunming mouse assessed as reduction in Sc-PTZ induced seizure after 1 hr. The class given is functional.
Conditions: not given
Put shortly:
as §3
Regarding `CC1(C)O[C@@H]2[C@@H](CO[C@@]3(COS(N)(=O)=O)OC(C)(C)O[C@@H]23)O1` [TOPIRAMATE], the ED50 was over 200 mg/kg.

In the case of `CC[C@H](C(N)=O)N1CCCC1=O` [LEVITIRACETAM], the ED50 is over 500 mg/kg.

The next data set is filed under the species Mus musculus. As to the kind of experiment: Anticonvulsant activity in C57BL/6 mouse 6 Hz seizure model at 32 mA measured after 1 hr. The class given is functional.
Conditions: not given
As for `CC1(C)O[C@@H]2[C@@H](CO[C@@]3(COS(N)(=O)=O)OC(C)(C)O[C@@H]23)O1` [TOPIRAMATE], the ED50 was over 500 mg/kg.

In turn, `CC[C@H](C(N)=O)N1CCCC1=O` [LEVITIRACETAM] came in with an ED50 of 41.5 mg/kg.

The next data set is filed under the species Mus musculus. As to the kind of experiment: Anticonvulsant activity in C57BL/6 mouse 6 Hz seizure model at 44 mA measured after 1 hr.
Conditions: not given
In kind it is functional.
As to `CC1(C)O[C@@H]2[C@@H](CO[C@@]3(COS(N)(=O)=O)OC(C)(C)O[C@@H]23)O1` [TOPIRAMATE], the ED50 is over 500 mg/kg.

With `CC[C@H](C(N)=O)N1CCCC1=O` [LEVITIRACETAM], the 50% effect level (ED50) was put at a dose of 376 mg/kg.
